Measured values: ChEMBL document CHEMBL4261570, “Design, Synthesis and Preliminary Antimicrobial Evaluation of N-Alkyl Chain Tethered C-5 Functionalized Bis-Isatins” (Medchemcomm, 2017)
Activity calls are given as the source filed them. No cut-off for these calls is given here.

Tests used:
Giardia intestinalis [1] = test: Antiparasitic activity against Giardia lamblia WB trophozoites assessed as parasite growth inhibition at 50 uM after 48 hrs by ATP bioluminescence-based CellTiter-Glo luminescent cell viability assay relative to control; assay type: functional; conditions: Giardia duodenalis; for inhibition of growth at 50 µM: read-out: GI
In short: (§1)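 Trophozoites kept axenically in TYI-S-33 with penicillin and streptomycin. Each well held 5000 trophozoites and was incubated 48 h at 37 °C under anaerobic conditions in a GasPak pouch. Read-out was CellTiter-Glo ATP luminescence. Controls were 0.5% DMSO vehicle and 30 μM metronidazole. Primary screen at 50 μM in duplicate; hits were those above 50% inhibition. EC50 came from triplicate 8-point series (0.39–50 μM) and dose-response curves.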

[2] = system: Limosilactobacillus reuteri; test: Toxicity in Lactobacillus reuteri ATCC 23272 at 100 uM measured after overnight incubation by disc diffusion method; assay type: organism-based; conditions: in vivo
In short: (§2)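 Grown in Lactobacilli MRS at 37 °C under anaerobic conditions. Blank 6 mm discs were soaked 20 min at room temperature in a 100 μM working dilution in medium. Discs were placed on streaked agar alongside DMSO vehicle and antibiotic discs (levofloxacin, gentamicin), incubated overnight at 37 °C, and zones of inhibition measured in mm.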

Entamoeba histolytica [3] = test: Antiparasitic activity against Entamoeba histolytica HM-1:IMSS trophozoites assessed as parasite growth inhibition at 50 uM after 48 hrs by ATP bioluminescence-based CellTiter-Glo luminescent cell viability assay relative to control; assay type: functional; conditions: for inhibition of growth at 50 µM: read-out: GI; in short: as §1
[4] = system: Lactobacillus acidophilus; test: Toxicity in Lactobacillus acidophilus ATCC 43560 at 100 uM measured after overnight incubation by disc diffusion method; assay type: organism-based; conditions: in vivo; in short: as §2
Saccharomyces cerevisiae [5] = test: Antifungal activity against Saccharomyces cerevisiae BY4741 assessed as fungal growth at 500 uM after 48 hrs by microtiter plate liquid bioassay (reference value: 100%); assay type: functional
Saccharomyces cerevisiae [6] = test: Antifungal activity against Saccharomyces cerevisiae BY4741 assessed as fungal growth at 500 uM after 24 hrs by microtiter plate liquid bioassay (reference value: 100%); assay type: functional
Trichomonas vaginalis [7] = test: Antiparasitic activity against Trichomonas vaginalis assessed as parasite growth inhibition after 24 hrs by hemacytometer; assay type: functional, organism-based
In short: (§3)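 G3 strain cultured in TYM Diamond's medium in 15 mL tubes, with compound in DMSO. Controls were untreated and 0.1% DMSO. After 24 h, cells were counted by hemacytometer and normalized to the DMSO controls. Screening was at 50 μM. IC50 came from titrations of 5–40 μM with variable-slope regression, 4 independent trials on different days, and was then re-confirmed.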

Aspergillus parasiticus [8] = test: Antifungal activity against Aspergillus parasiticus NRRL5862 assessed as fungal growth at 500 uM after 24 hrs by microtiter plate liquid bioassay (reference value: 100%); assay type: functional
In short: (§4)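 A. parasiticus grown at 35 °C on PDA. Liquid assay in RPMI 1640, 3 × 104 to 5 × 10^4 CFU per mL, triplicate wells, 35 °C. Compounds in DMSO (<2% in media). No-treatment wells carry matched DMSO. Wells scored visually 0–4 versus the no-treatment control: 0 clear, 1 25%, 2 50%, 3 75%, 4 no reduction. Scoring follows CLSI M38-A.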

Trichomonas vaginalis [9] = test: Antiparasitic activity against Trichomonas vaginalis assessed as parasite growth inhibition at 50 uM after 24 hrs by hemacytometer relative to control; assay type: functional; conditions: read-out: GI; in short: as §3
Aspergillus parasiticus [10] = test: Antifungal activity against Aspergillus parasiticus NRRL5862 assessed as fungal growth at 500 uM after 48 hrs by microtiter plate liquid bioassay (reference value: 100%); assay type: functional; in short: as §4
Escherichia coli = test: Toxicity in Escherichia coli K-12 MG1655 at 100 uM measured after overnight incubation by disc diffusion method; assay type: organism-based, K-12 substr. MG1655; conditions: in vivo
In short: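 Grown in Luria broth at 37 °C under aerobic conditions. Blank 6 mm discs were soaked 20 min at room temperature in a 100 μM working dilution in medium. Discs were placed on streaked agar alongside DMSO vehicle and antibiotic discs (levofloxacin, gentamicin), incubated overnight at 37 °C, and inhibition zones measured in mm.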

[11] = system: Lacticaseibacillus rhamnosus; test: Toxicity in Lactobacillus rhamnosus ATCC 53103 at 100 uM measured after overnight incubation by disc diffusion method; assay type: organism-based, GG; conditions: in vivo; in short: as §2
Saccharomyces cerevisiae [12] = test: Antifungal activity against Saccharomyces cerevisiae BY4741 assessed as decrease in fungal survival at 500 uM after 48 to 72 hrs by YPD plate-based assay; assay type: functional, organism-based
In short: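 At the end of the 500 μM SG-liquid microtiter assay, the entire well contents were spread onto YPD recovery plates. Plates were cultured a further 48 to 72 h at 30 °C to judge fungal survival.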

Giardia intestinalis [13] = test: Antiparasitic activity against Giardia lamblia WB trophozoites assessed as parasite growth inhibition after 48 hrs by ATP bioluminescence-based CellTiter-Glo luminescent cell viability assay; assay type: functional, organism-based; conditions: Giardia duodenalis; in short: as §1
Entamoeba histolytica [14] = test: Antiparasitic activity against Entamoeba histolytica HM-1:IMSS trophozoites assessed as parasite growth inhibition after 48 hrs by ATP bioluminescence-based CellTiter-Glo luminescent cell viability assay; assay type: functional, organism-based; in short: as §1
Naegleria fowleri = test: Antiparasitic activity against Naegleria fowleri KUL trophozoites assessed as parasite growth inhibition after 48 hrs by ATP bioluminescence-based CellTiter-Glo luminescent cell viability assay; assay type: functional, organism-based
In short: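 Strain KUL trophozoites cultured axenically in Nelson's medium with 10% FBS at 37 °C. Each well held 10 000 trophozoites, incubated under aerobic conditions without the anaerobe pouch. Read-out was CellTiter-Glo luminescence. Positive control was 50 μM amphotericin B. Hits were serially diluted in triplicate, 8 points from 0.39 to 50 μM, and EC50 was taken from dose-response curves.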

SMILES	inhibition of growth at 50 µM (Giardia intestinalis [1]) [%]	Activity [2]	growth inhibition (GI) (Entamoeba histolytica [3])	Activity [4]	Activity (Saccharomyces cerevisiae [5]) [%]	Activity (Saccharomyces cerevisiae [6]) [%]	IC50 (Trichomonas vaginalis [7]) [µM]	Activity (Aspergillus parasiticus [8])	inhibition of growth at 50 µM (Trichomonas vaginalis [9]) [%]	Activity (Aspergillus parasiticus [10]) [%]	Activity (Escherichia coli)	Activity [11]	Activity (Saccharomyces cerevisiae [12])	IC50 (Giardia intestinalis [13]) [µM]	IC50 (Entamoeba histolytica [14]) [µM]	inhibition of growth at 50 µM (Entamoeba histolytica [3]) [%]	IC50 (Naegleria fowleri) [µM]	growth inhibition (GI) (Giardia intestinalis [1])
O=C1C(=O)N(CCCN2C(=O)C(=O)c3cc(Br)ccc32)c2ccccc21	19.3	Non-Toxic	inactive	Non-Toxic	50	25	3.72	100%	100	100	Non-Toxic	Non-Toxic	–	–	–	–	–	–
O=C1C(=O)N(CCCCCCCCBr)c2ccccc21	100	Non-Toxic	inactive	Non-Toxic	0	0	–	75 - 100%	100	100	Non-Toxic	Non-Toxic	inactive	18.4	–	–	–	–
Cc1ncc([N+](=O)[O-])n1CCO [METRONIDAZOLE]	–	–	–	–	–	–	–	–	–	–	–	–	–	6.4	5	–	–	–
O=C1C(=O)N(CCCCCN2C(=O)C(=O)c3cc(Cl)ccc32)c2ccccc21	100	Non-Toxic	–	Non-Toxic	–	–	–	–	100	–	Non-Toxic	Non-Toxic	–	23.9	–	100	14.8	–
O=C1C(=O)N(CCCN2C(=O)C(=O)c3cc(F)ccc32)c2ccccc21	100	Non-Toxic	inactive	Non-Toxic	–	–	12.5	–	100	–	Non-Toxic	Non-Toxic	–	28.8	–	–	–	–
O=C1C(=O)N(CCCCCCBr)c2ccccc21	98.9	Non-Toxic	inactive	Non-Toxic	0	0	–	75 - 100%	86.6	100	Non-Toxic	Non-Toxic	inactive	24.4	–	–	–	–
O=C1C(=O)N(CCBr)c2ccccc21	47.2	Non-Toxic	–	Non-Toxic	75	25	–	75 - 100%	62.5	100	Non-Toxic	Non-Toxic	–	–	–	7.23	23.6	–
O=C1C(=O)N(CCCCN2C(=O)C(=O)c3cc(Br)ccc32)c2ccccc21	–	Non-Toxic	inactive	Non-Toxic	–	–	25	–	100	–	Non-Toxic	Non-Toxic	–	–	–	–	–	inactive
O=C1C(=O)N(CCCCCBr)c2ccccc21	25.8	Non-Toxic	–	Non-Toxic	50	0	–	75 - 100%	71.4	100	Non-Toxic	Non-Toxic	–	–	23	100	–	–
O=C1C(=O)N(CCCCCN2C(=O)C(=O)c3cc(F)ccc32)c2ccccc21	–	Non-Toxic	inactive	Non-Toxic	75	50	–	100%	100	100	Non-Toxic	Non-Toxic	–	–	–	–	27.3	inactive
O=C1C(=O)N(CCN2C(=O)C(=O)c3cc(Cl)ccc32)c2ccccc21	3.82	Non-Toxic	–	Non-Toxic	50	25	15	100%	78.8	100	Non-Toxic	Non-Toxic	–	–	–	73.6	28.3	–
O=C1C(=O)N(CCCCBr)c2ccccc21	20.9	Non-Toxic	–	Non-Toxic	50	0	–	75 - 100%	89.8	100	Non-Toxic	Non-Toxic	–	–	–	8.47	14.5	–
